Experimental data collected from several papers.
Lines come from different studies, so protocols differ.
tlpQ: tlpQ (Pseudomonas aeruginosa, UniProt Q9I0I4)
CES1: Liver carboxylesterase 1 (CES1, Homo sapiens, UniProt P23141)
gag-pol protease: Gag-Pol polyprotein, protease (gag-pol, Human immunodeficiency virus type 1 group M subtype B, UniProt P04585)
F2: Prothrombin (F2, Homo sapiens, UniProt P00734)

NCCCCNCCCN  Kd (tlpQ; binding, ITC): 0.12 µM
C=CCc1ccc(O)c(-c2cc(CC=C)ccc2O)c1  Ki (CES1; enzyme activity, inhibitor): 0.094 µM
O=c1c2cc(Cl)c(CO)cc2[nH]c(=S)n1Cc1cccnc1  IC50 (Voltage-gated inwardly rectifying potassium channel KCNH2 (KCNH2, Homo sapiens, UniProt Q12809); ion current, inhibitor, patch clamp; pH 7.4): > 10 µM
COc1ccc(S(=O)(=O)N(CC(C)C)C[C@@H](O)[C@H](Cc2ccccc2)NC(=O)O[C@H]2CCC[C@@]23CCO[C@@H](c2cc(OC)cc(OC)c2)C3)cc1  Ki (gag-pol protease; enzyme activity, inhibitor): 0.0026 µM
CC1=C(O)C(=O)C=C2C1=CC=C1[C@@]2(C)CC[C@@]2(C)[C@@H]3C[C@](C)(C(=O)O)CC[C@]3(C)CC[C@]12C  Kd (Aldo-keto reductase family 1 member B10 (AKR1B10, Homo sapiens, UniProt O60218); binding, BLI): 2.41 µM
COc1ccc(S(=O)(=O)N(CC(C)C)C[C@@H](O)[C@H](Cc2ccccc2)NC(=O)O[C@@H]2CCC[C@@]23CCO[C@@H](c2cccc(OC)c2)C3)cc1  Ki (gag-pol protease; enzyme activity, inhibitor): 1.14 µM
CN1CCC(CNc2ccc3ncc(-c4cccc(OC(F)(F)F)c4)n3n2)CC1  IC50 (3',5'-cyclic-AMP phosphodiesterase 4D (PDE4D, Homo sapiens, UniProt Q08499); enzyme activity, inhibitor): 5.04 µM
COc1ccc(S(=O)(=O)N(CC(C)C)C[C@@H](O)[C@H](Cc2ccccc2)NC(=O)O[C@H]2CCC[C@]23CCO[C@H](c2ccccc2OC)C3)cc1  Ki (gag-pol protease; enzyme activity, inhibitor): 0.00022 µM
Cn1c(=O)n(CCCCN2CCC3(CC2)OCc2ccccc23)c2ccccc21  Ki (Sodium-dependent dopamine transporter (Slc6a3, Rattus norvegicus, UniProt P23977); ligand displacement, radioligand; cell membranes): 0.311 µM
CS(=O)(=O)N[C@@H](CCC(N)=O)C(=O)N[C@@H](Cc1ccccc1)C(=O)N[C@@H](CCCNC(=N)N)C(=O)c1nccs1  Ki (F2; cell-free assay): > 10 µM
CCOC(=O)c1ccc(OC(=O)CCCCCN=C(N)N)cc1  IC50 (Kallikrein-14 (Homo sapiens, UniProt Q9P0G3); enzyme activity, inhibitor): 0.641 µM
CCOC(=O)N[C@@H](CCCNC(=N)N)C(=O)N[C@@H](CCC(N)=O)C(=O)N[C@@H](Cc1ccccc1)C(=O)N[C@@H](CCCNC(=N)N)C(=O)c1nc2ccccc2s1  Ki (F2; cell-free assay): > 10 µM
NCCc1c[nH]c2ccc(O)cc12  Kd (tlpQ; binding, ITC): > 1000 µM
COc1c2c(cc3c1-c1c(cc4c(c1OC)OCO4)C[C@H](C)[C@H](C)C3)OCO2  Ki (CES1; enzyme activity, inhibitor): 0.0898 µM
